Assay outcomes from PubChem BioAssay.
MPTP inh – blocks calcium-induced mitochondrial swelling; isolated mouse mitochondria, Ca2+ swelling absorbance, 30 min; inhibition, % at 10 µM; actives 1.4% (n = 360,000); AID 602449;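 active = inhibition of 50% or more, scaled per plate between neutral and stimulator controls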
OX1R antag-1 – antagonists of human orexin 1 receptor; O43613; CHO/OX1R cells, Fluo-8 calcium fluorescence, orexin A; inhibition, % at 5 µM; actives 0.43% (n = 330,000); AID 434989;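 active = inhibition above its plate's threshold, mean inhibition of all tested compounds on the plate plus 3 SD, cut at about 37% in these data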
GPR7 antagonist – human neuropeptides B/W receptor 1 antagonism. AID 1861. actives 1.1% (n = 290,000). inhibition, % at 4.4 µM. GPR7-expressing cells, fluorescence antagonist assay; in the data active = inhibition above about 16%, passing the limit was not always enough;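 also: cells stimulated with the agonist NPW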
Target sequence (P48145 whole entry, looked up): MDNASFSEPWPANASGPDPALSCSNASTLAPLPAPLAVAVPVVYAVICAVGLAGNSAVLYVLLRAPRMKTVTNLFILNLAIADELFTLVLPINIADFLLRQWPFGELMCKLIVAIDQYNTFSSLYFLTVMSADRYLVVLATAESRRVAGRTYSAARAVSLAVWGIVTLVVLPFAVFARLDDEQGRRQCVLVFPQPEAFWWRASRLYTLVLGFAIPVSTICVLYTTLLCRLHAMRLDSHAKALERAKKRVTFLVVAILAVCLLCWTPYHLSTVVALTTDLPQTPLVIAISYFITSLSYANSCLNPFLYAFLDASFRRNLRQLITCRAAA
OX1R antag-2 – blocks the human orexin 1 receptor; inhibition, % at 6.6 µM; AID 485270; O43613; actives 1.8% (n = 330,000); OX1R-expressing cells, FRET antagonist read-out; in the data active = inhibition mostly above about 38%, no sharp cut-off; inactive = mostly below about 40%
CHO parental Ca – counter-screen: ATP calcium response change in parental CHO cells. parental CHO-K1, ATP-induced calcium, Fluo-8 fluorescence. inhibition, % at 5.6 µM. actives 0.63% (n = 330,000);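 active = inhibition above that plate's mean sample inhibition plus 3 SD, cut at about 26% in these data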
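Material – parental CHO cells · Reagent – ATP stimulus · Compound – single nominal dose of 5.6 µM per compound · Detection – Fluo-8 fluorescence · Read-out basis – percent inhibition of calcium signal · Controls – ATP-challenged DMSO wells low, unchallenged DMSO wells high · Repeats – no replicates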
MPTP counter – Rhodamine 123 counter-screen of mitochondrial pore hits; isolated mitochondria, membrane potential, Rhodamine 123 fluorescence; shares compounds with MPTP inh; inhibition, % at 10 µM; AID 624504; actives 78% (n = 5,000); in the data active = inhibition above about 22%
MPTP swell DR – dose response confirmation of mitochondrial permeability transition pore inhibitors | IC50, µM | shares compounds with MPTP inh | isolated mitochondria swelling, absorbance | actives 58% (n = 780); in the data active = IC50 below about 20 µM
MPTP counter DR – active in counter-screen for permeability transition pore inhibitors; actives 49% (n = 780); shares compounds with MPTP inh; IC50, µM; isolated mitochondria counterscreen, fluorescence read-out; in the data active = IC50 below about 80 µM
Numbers stand for hits; . = inactive; / = no result given. In the library only some 3.8% were active in any assay of this set; here they are far more common.

SMILES	MPTP inh	OX1R antag-1	GPR7 antagonist	OX1R antag-2	CHO parental Ca	MPTP counter	others
Cc1csc2ncnc(NNC(=O)c3ccc(Cl)cc3)c12	55.2	.	.	.	.	38.9
Cc1cc(Cl)ccc1C(O)c1ncc(-c2cccc3ccccc23)[nH]1 (configuration not stated)	.	/	/	/	/	/
Cc1c(C(=O)Nc2cccc([N+](=O)[O-])c2)csc1-c1ccccc1	85	.	.	72	.	89
Cc1cc(/C=N/n2cnnc2)c(C)n1-c1ccc(OCc2ccc(Cl)cc2)cc1	113.9	52.1	.	.	49.4	100.4
O=[N+]([O-])c1ccc(C(O)CN=Cc2ccc(O)cc2O)cc1 (configuration not stated)	.	.	.	.	.	/
CCc1ccccc1NC(=O)c1cc(-c2ccc(F)cc2)on1	.	.	.	.	.	/
CCN(CC)C(=O)CSc1nc2ccccc2c(=O)[nH]1	66.0	.	.	.	.	.	MPTP swell DR=.;MPTP counter DR=.
Cc1cc(OCC(=O)Nc2cccc(S(=O)(=O)NC3=NCCCCC3)c2)ccc1Cl	86.9	.	.	.	.	86.5
COCCCNC(=O)C(=O)Nc1ccc2c(c1)N(S(=O)(=O)c1cccs1)CCC2	.	.	/	.	.	/
COc1ccc(Nc2nc(OC)nc(OC)n2)cc1	.	.	.	.	.	/
CCC(C)[C@@H](NC(=O)OC(C)(C)C)c1nnc(S(=O)(=O)Cc2cccc(C)c2)o1 (some centres not stated)	90.7	/	.	/	/	.
COCCNCCCCOc1ccccc1-c1ccccc1	.	.	.	.	.	/
OC(CNCC1CCCO1)Cn1c2ccccc2c2ccccc21 (configuration not stated)	73.5	.	.	.	.	.	MPTP swell DR=10.3;MPTP counter DR=.
CCC1(c2ccccc2)NC(=O)N(CC(=O)N(C)Cc2c(F)cccc2Cl)C1=O (configuration not stated)	.	.	.	.	.	/
c1ccc2c(c1)ncn2CCCOc1ccc2c(c1)CCC2	53.5	.	.	.	.	59.9
CN1CCc2c(OCC(=O)N3CCC(Cc4ccccc4)CC3)cccc2C1=O	81.5	.	.	.	.	48.5
Cc1cccc(NC(=S)NCCSc2ccc(Cl)cc2)c1	98	.	.	.	.	85
CCn1c(COc2ccc3c(c2)OCO3)nnc1SCC(=O)c1ccc(Cl)cc1	58	.	.	.	.	79
COc1ccccc1CNC(=O)C1CC(c2ccccc2[N+](=O)[O-])=NO1 (configuration not stated)	.	.	.	.	.	/
O=S(=O)(NCCN1CCOCC1)c1ccc2ccccc2c1	.	.	/	.	.	/
O=C(Nc1ccccc1N1CCOCC1)c1ccccc1NS(=O)(=O)c1ccc(F)c(F)c1	62.1	.	.	.	.	97.9
Cc1cc(C)c2sc(N(CCCN(C)C)C(=O)c3ccc(S(=O)(=O)N(C)C4CCCCC4)cc3)nc2c1	77.3	.	/	.	.	.
O=C(CNC(=O)c1ccco1)NCC(=O)OCc1c(F)cccc1Cl	.	.	.	.	.	/
O=C(NC(=S)Nc1nc(-c2ccccc2)cs1)c1cncc(Br)c1	74.1	.	.	.	.	74.5
O=C(Cc1ccc(F)cc1)c1ccc(O)cc1O	.	.	.	.	.	/
SMILES	MPTP inh	OX1R antag-1	GPR7 antagonist	OX1R antag-2	CHO parental Ca	MPTP counter	others
COc1ccc(CCN2CCC(Nc3nc4ccccc4n3Cc3ccc(F)cc3)CC2)cc1	83	.	.	.	.	.
N#Cc1c(Cl)nsc1NC(=O)c1ccccc1	77.5	.	.	61.2	.	89.3
Cc1ccccc1OCc1nc(-c2ccccc2)no1	.	.	.	.	.	/
Cc1ccc(NC(=O)Nc2ccc(F)c(Cl)c2)cc1	96	.	29	.	69	88
COc1cc(OC)cc(C(=O)N[C@H](C(=O)OCC(=O)Nc2ccc(OC)c(OC)c2)C(C)C)c1	.	.	.	.	.	/
COCC(C)n1c(C)cc(C(=O)CSc2nc3ccccc3c(=O)[nH]2)c1C (configuration not stated)	76.1	.	.	.	.	34.5
CSc1nc(-c2cccs2)c(C#N)c(=O)[nH]1	.	.	.	.	.	/
CCCCCCCCNC(=O)/C(C#N)=C/c1ccc(SC)cc1	.	.	.	.	.	/
COc1c(C(=O)Nc2nccs2)ccc2ccccc12	.	.	.	.	.	/
c1ccc(-[n+]2nc(Nc3cccc4ccccc34)sc2-c2c3ccccc3cc3ccccc23)cc1	98	.	/	.	.	93
COc1ccc(C(=O)COC(=O)CNC(=O)c2ccccc2)cc1F	.	.	/	.	.	/
Cc1nn(-c2ccccc2)c2nc(C(Cl)(Cl)Cl)[nH]c(=O)c12	68	.	.	.	.	57
CCOc1cc(CNCCO)cc(Br)c1OCc1cccs1	93.0	.	.	.	.	.	MPTP swell DR=4.06;MPTP counter DR=22.7
Cc1ccc(NC(=O)c2cc3ccccc3oc2=N)cc1	.	.	.	.	.	/
Fc1ccc(NC(=S)N2CCN(c3cccc(C(F)(F)F)c3)CC2)cc1	100.8	.	.	.	.	74.5
NNC(=S)Nc1ccc(S(=O)(=O)N2CCCCC2)cc1	.	.	.	.	.	/
O=C1c2ccccc2[C@@H]2Cc3csc[n+]3[C@H]12	.	/	/	/	/	/
COc1ccc(N2CCN(S(=O)(=O)c3ccc4c(c3)CCCC4)CC2)c([N+](=O)[O-])c1	79.3	.	.	36.9	.	78.6
CC(C)n1nnnc1C1c2ccccc2C(=O)N1Cc1ccc(F)cc1 (configuration not stated)	.	/	/	/	/	/
Cc1ccnc(SCC(=O)Nc2sc3c(c2C#N)CCCC3)n1	100	74	.	80	69	125
Cc1ccc(-c2noc(CCC(=O)NCCCN3CCN(c4ccc(F)cc4)CC3)n2)cc1	93.0	.	.	.	.	.	MPTP swell DR=6.97;MPTP counter DR=28.4
COc1ccc(CNC2CCCc3ccccc32)cc1OC (configuration not stated)	61.1	.	.	.	.	.	MPTP swell DR=.;MPTP counter DR=69.5
CC(=O)c1ccc(N2CCN(C(=S)Nc3ccc(Cl)c(Cl)c3)CC2)cc1	94	.	.	.	.	77
COc1cccc(NC(=O)NC2(C(F)(F)F)Oc3ccccc3O2)c1	96.7	.	.	.	.	83.4
NC(=O)c1ccc(N2CCN(S(=O)(=O)c3ccccc3)CC2)c([N+](=O)[O-])c1	73.3	.	.	.	.	20.6
COc1cccc(OCC(=O)NNC(=S)Nc2ccc(Cl)cc2Cl)c1	68	.	.	.	.	99
